The campaign covered roughly 2,500 compounds. About 1,200 (48%) were called active.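 Rule for the calls: active = mean activation above the low control average plus 3 SD, as set in the primary screen (cut at about 12% in these data); inactive = the rest.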 The set was probably picked from earlier hits. Some of the results follow.
Biological target: Troponin I, cardiac muscle (Homo sapiens) + Troponin T, cardiac muscle (Homo sapiens) + Troponin C, slow skeletal and cardiac muscles (Homo sapiens) (UniProt P19429+P45379+P63316)
Experiment: cardiac RTF calcium sensitivity activators, confirmation, biochemical, IANBD-TnC fluorescence, triplicate (AID 504383);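 note: 0% = DMSO at 0.472 mM calcium and 100% = DMSO at 2.9 mM calcium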
Settings: IANBD-labeled cardiac RTF, Ca2+ sensitivity fluorescence; at 7.2 µM; stronger effect = higher value; scaled from EC20 to saturating calcium; tested at EC20 calcium, 0.472 mM
How it was run: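 Test system: labelled regulated thin filament protein complex. Dosing: single nominal compound dose of 7.2 µM. Benchmarks: EC20 and EC100 calcium wells. Read-out basis: fluorescence gain scaled between EC20 and EC100 calcium controls. Probe or stimulus: submaximal calcium at 0.472 mM (EC20). Technique: fluorescence. Times: 15 min compound exposure, 25 °C.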

Row | Compound | activation
1 | COc1ccc(S(=O)(=O)N2CCC(C(=O)NC(C)CCc3ccccc3)CC2)cc1 (stereo not given) | 11.2% (inactive)
2 | CSc1cccc(NC(=O)c2ccc(Cl)nc2)c1 | 15.5% (active)
3 | COc1c(Cl)ccc(Cl)c1C(=O)NCc1ccco1 | 8.15% (inactive)
4 | CCCN(CCC)c1nc2c(C)cccn2c(=O)c1/C=C1/SC(=S)N(Cc2ccco2)C1=O | 3.6% (inactive)
5 | CCN1C(=O)c2cccc3c(N)ccc(c23)C1=O | 5.33% (inactive)
6 | O=C(NC1CCCCC1)C(c1ccc(F)cc1)N(Cc1ccccc1)C(=O)CN1C(=O)c2ccccc2S1(=O)=O (stereo not given) | 165% (active)
7 | O=C(Cn1c(=O)oc2cc(S(=O)(=O)N3CCCC3)ccc21)N1CCc2ccccc2C1 | 10.4% (inactive)
8 | O=C(CCC1CCCN(C(=O)C2=CCCC2)C1)N1CCN(c2ccccn2)CC1 (stereo not given) | 4.61% (inactive)
9 | Cc1[nH]c(=O)c(C#N)c(C)c1Cl | 9.65% (inactive)
10 | Cn1nnc(NC(=S)NC(=O)/C=C/c2ccco2)n1 | 4.19% (inactive)
11 | CC(=O)Nc1cccc(NC(=O)CSc2nnc(Cc3cccn3C)n2CCc2ccccc2)c1 | 2.51% (inactive)
12 | CCN(CC)c1ccc(/C=C(\C#N)C(N)=S)cc1 | 45.5% (active)
13 | Cc1cc(/C=N/NC(N)=S)c(O)c(/C=N/NC(N)=S)c1 | 480% (active)
14 | N#CCC(=O)N/N=C/c1ccc(N2N=C(c3ccccc3)CC2c2ccccc2)cc1 (stereo not given) | 8.4% (inactive)
15 | O=C(CSc1nc2cc(Cl)ccc2s1)c1cc2ccccc2o1 | 107% (active)
16 | CC(NC(=O)CN1CCC(C(N)=O)CC1)c1ccccc1 (stereo not given) | 5.31% (inactive)
17 | CCOc1ccc(C2C(C#N)=C(N)SC(N)=C2C#N)cc1OCC | 51.3% (active)
18 | COCCn1c(SCC(=O)Nc2ccc(NC(=O)c3ccco3)c(OC)c2)nc2ccccc2c1=O | 14.4% (active)
19 | Cc1ccc(C2NC(=O)c3c(sc4c3CCN(C)C4)N2)o1 (stereo not given) | 12.6% (active)
20 | CN1CCN(c2nc3c(c(=O)n(C)c(=O)n3C)n2Cc2ccccc2F)CC1 | 5.62% (inactive)
21 | Cc1ccc(OCc2ccc(C(=O)O)o2)cc1C | 4.06% (inactive)
22 | N=c1oc2c3c4c(cc2cc1C(=O)Nc1ccccc1)CCCN4CCC3 | 88.7% (active)
23 | O=C(CSC1CC(=O)N(c2ccc(C(=O)O)cc2)C1=O)Nc1ccc2ccccc2c1 (stereo not given) | 1.35% (inactive)
24 | CN(C)Cc1c(O)ccc2c1O/C(=C\C=C\c1ccccc1)C2=O | 6.64% (inactive)

Row | Compound | activation
25 | Cc1ccnc(N2C(=O)c3cccc4c([N+](=O)[O-])ccc(c34)C2=O)c1 | 16.1% (active)
26 | N#CC1=C(N)OC2=C(CC/C2=C\c2ccccc2)C1c1ccccc1 (stereo not given) | 36.3% (active)
27 | CCN(CC)c1ccc2cc(-c3nnc(-c4ccccc4)o3)c(=O)oc2c1 | 232% (active)
28 | COc1cc(OC)cc(-c2c(-c3cccs3)c3cc(-c4ccc(SC)cc4)ccc3n2C)c1 | 25.8% (active)
29 | CC(=O)c1cc(NC(=O)c2ccc(C)cc2)c(=O)oc1/C=C/N(C)C | 54.1% (active)
30 | Cc1ccc(C)c(NC(=O)COC(=O)Cc2ccsc2)c1 | 12.3% (active)
31 | COC(=O)CCc1c(C)c(C(=O)c2cc(F)c(F)c(F)c2F)c2ccccn12 | -2.54% (inactive)
32 | O=C(Nc1ccc(Cl)cn1)C1CCN(S(=O)(=O)c2cccs2)CC1 | 242% (active)
33 | CCOc1ccc(C2C(C#N)=C(N)SC(N)=C2C#N)c(OCC)c1 | 10% (inactive)
34 | N#CC1(C#N)CC(C=O)=C(N)C1(C#N)CC(=O)c1ccc(F)cc1 (stereo not given) | 18.1% (active)
35 | CN(C)c1ccc(N=Cc2nc(-c3ccccc3)oc2O)cc1 | 37.2% (active)
36 | COc1ccc(C2OC34CCCCC3C(C#N)(C#N)C2(C#N)C(=N)O4)cc1 (stereo not given) | 5.98% (inactive)
37 | O=C(NCc1cccc(F)c1)c1cccc2c1C(=O)c1ccc(N3CCC(Cc4ccccc4)CC3)cc1S2(=O)=O | 14.5% (active)
38 | CN(CC(=O)Nc1ccccc1Cl)C(=O)c1cc(=O)[nH]c2ccccc12 | 49.3% (active)
39 | Cn1ncc(Cl)c1C(=O)Nc1cccc(Cl)c1 | 5.51% (inactive)
40 | COC(=O)c1ccc(-c2ccc(F)cc2)nc1C | -3.68% (inactive)
41 | CN(C)c1ccc(/C=C/C(=O)c2ccc(O)cc2)cc1 | 1.84% (inactive)
42 | COc1ccc(N=Nc2nc3cc(Br)c(Br)cc3n2C)c(OC)c1 | 2020% (active)
43 | CN(C)C(=O)CN1C(=O)C2CCCCN2C(=O)c2ccccc21 (stereo not given) | 9.05% (inactive)
44 | COC(=O)c1ccccc1NC(=O)[C@@H]1CCC(=O)N1C1OC(=O)c2c1ccc(OC)c2OC (stereo not given in full) | 3.55% (inactive)
45 | COc1ccc(O)c(/C=C2/SC(=S)N(Cc3ccccc3)C2=O)c1 | 0.43% (inactive)
46 | OCCNCc1cccc(OCc2ccc(Cl)cc2)c1 | 173% (active)
47 | Oc1[nH]c2ccc(Br)cc2c1N=Nc1ccc(F)cc1 | 22.7% (active)
48 | CCNC(=S)NNC(=O)CCn1cc(C)cn1 | 6.76% (inactive)

Row | Compound | activation
49 | COc1ccc(/C=N/NC(=O)Cn2c(Cc3ccc(OC)c(OC)c3)nc3ccccc32)cc1 | 15% (active)
50 | CSCC(C)N1CCC(n2nccc2NC(=O)CCCc2ccccc2)CC1 (stereo not given) | 162% (active)
51 | O=C(CNC(=O)C12CC3CC(CC(C3)C1)C2)OCC(=O)N1CCCCC1 | 11.6% (inactive)
52 | O=S(=O)(/N=C(/Nc1nc2ccccc2s1)c1ccccc1)c1ccc(F)cc1 | 11.4% (inactive)
53 | O=C(c1ccccc1)c1ccncc1 | 5.78% (inactive)
54 | Cc1ccc(S(=O)(=O)N2CCOCC2)cc1NC(=O)CSc1nccn1C | 11.4% (inactive)
55 | O=C(Cc1ccccc1Cl)Nc1cccnc1 | 22.6% (active)
56 | COC(=O)[C@@]1(Cc2ccc(OC)cc2)[C@@H]2C(=CC(=O)[C@H]2CC(=O)C(=O)N2CCCC2)CN1C(=O)c1ccccc1 | 36% (active)
57 | Cc1cc2c(cc1S(=O)(=O)CCC(=O)NCCc1ccccc1)OCC(=O)N2 | 32.7% (active)
58 | NC(=O)CC(NC(=O)Cc1ccc(Cl)cc1)c1ccc(N2CCN(c3ccccn3)CC2)c([N+](=O)[O-])c1 (stereo not given) | 137% (active)
59 | NC(=O)c1c(NC(=O)c2ccccc2)sc2c1CCN(Cc1ccccc1)C2 | 105% (active)
60 | O=c1c(-c2ccc(O)cc2O)coc2cc(O)cc(O)c12 | 8.85% (inactive)
61 | COc1ccccc1N1CCN(C(=O)CCC(=O)O)CC1 | 4.12% (inactive)
62 | Cc1cc2cc(C=C(C#N)C#N)c(Cl)nc2cc1C | 1.28% (inactive)
63 | O=C(Cc1ccccc1)Nc1cccc(-c2nc3ncccc3o2)c1 | 15.3% (active)
64 | O=C1CCC[C@@H]2C[C@@]3(C[C@@H]4CCN1[C@H]24)Nc1cc([N+](=O)[O-])ccc1NC3=NC1CCCCC1 | 41.2% (active)
65 | CCOC(=O)C1C(=O)C=C(/C=C/c2ccc(N(C)C)cc2)CC1c1ccccc1 (stereo not given) | 5.48% (inactive)
66 | O=C1S/C(=C/c2ccc(N3CCOCC3)o2)C(=O)N1Cc1c(F)cccc1Cl | 17.9% (active)
67 | O=C(COc1ccc(Cl)cc1)NCc1ccccc1 | 10.9% (inactive)
68 | CCOc1cc(/C=C(\C#N)c2nc(-c3cccs3)c(NC(C)=O)s2)ccc1O | 0.64% (inactive)
69 | CCCCNc1c2c3c(cccc3n(C)c1=O)C(=O)c1ccccc1-2 | 2.63% (inactive)
70 | COC(=O)c1cnn2c(C(F)(F)F)cc(-c3ccco3)nc12 | 4.76% (inactive)
71 | CC(=O)c1cccc(Nc2cc(C)nc3ccc(C)cc23)c1 | 25.6% (active)
72 | COc1ncnc2c1N=C1CC(C)(C)CC(N)=C1S2 | 70.2% (active)

Row | Compound | activation
73 | COC(=O)[C@H](Cc1ccccc1)NC(=O)Nc1ccc(OC)cc1 | 4.56% (inactive)
74 | C[C@@H]1CC=C[C@H]2[C@H]1C(=O)N(Cc1ccccc1)[C@H]2c1ccc(-c2cc3ccccc3s2)cc1F | 3.06% (inactive)
75 | COc1cc(/C=C(\C#N)c2nc3ccccc3s2)ccc1OCC(=O)Nc1ccccc1 | 92.9% (active)
76 | O=C(/C=C/c1nc2ccccc2s1)N1CCCCCC1 | 35% (active)
77 | C=CCNC(=S)N(CC=C)C1CCS(=O)(=O)C1 (stereo not given) | 6.54% (inactive)
78 | CCN1/C(=C/c2ccc3cc(C)cc(C)c3[n+]2CC)Sc2cc(C)ccc21 | 14.7% (active)
79 | COc1ccc(N(CC(=O)Nc2ccccc2C(=O)NCC(C)C)S(C)(=O)=O)cc1 | 4.96% (inactive)
80 | Cc1ccc(-n2nnnc2-c2cnc3cc4c(cc3c2C)OCO4)cc1 | 4.93% (inactive)
81 | CN(C)c1ccc(NC2=C([N+](=O)[O-])CS(=O)(=O)C2)cc1 | 12.2% (active)
82 | Cc1ccc(C(=O)NNC(=O)CSc2nnc(-c3ccncc3)n2-c2ccc(C)cc2)cc1 | 7.51% (inactive)
83 | O=C1C2C3C=CC(C4CC34)C2C(=O)N1/N=C/c1ccc(-c2ccc(F)cc2[N+](=O)[O-])o1 (stereo not given) | 23.2% (active)
84 | N#Cc1c(NC(=O)C2CC=CCC2C(=O)O)sc2c1CCCCCC2 (stereo not given) | 6.81% (inactive)
85 | COc1cccc(CNC(=O)CN(C)S(=O)(=O)c2ccc3c(c2)c(=O)n(C)c(=O)n3C)c1 | 11.5% (inactive)
86 | C=CCNc1sc(C(=O)c2ccc(Br)s2)c(N)c1C#N | 98% (active)
87 | Cn1c(CN2CCCC2)nc2cc(NC(=O)COc3ccc([N+](=O)[O-])cc3)ccc21 | 8.98% (inactive)
88 | Cc1c(C=O)c2ccccn2c1C(=O)c1cccs1 | 6.64% (inactive)
89 | CN(CC(=O)NCc1ccco1)S(=O)(=O)c1cccc2cccnc12 | 32.8% (active)
90 | O=c1c2ccccc2nc2n1CCCN2 | 17.2% (active)
91 | CCOC(=O)Nc1ccc(NCc2ccc(F)cc2)nc1N | 5.72% (inactive)
92 | CCCCN1C(=O)/C(=C/C=C2\SCCN2C)SC1=S | 7.61% (inactive)
93 | CCN(CC)c1ccc2c(c1)oc(=O)c1c(Cl)cc(=O)oc12 | 63.5% (active)
94 | Cn1cc(C2=C(c3ccc(Cl)cc3Cl)C(=O)NC2=O)c2ccccc21 | 32.9% (active)
95 | C[C@@H]1C=C(C(=O)N2CCOCC2)O[C@H](OCc2ccc(CO)cc2)C1 | 6.41% (inactive)

From PubChem BioAssay AID504383 (The Scripps Research Institute Molecular Screening Center, 2011)
